Consider 25 molecules from ChEMBL document CHEMBL3244097, “Fluorinated retinoic acids and their analogues. 1. Synthesis and Biological activity of (4-methoxy-2,3,6-trimethylphenyl)nonatetraenoic acid analogues” (J Med Chem, 1979).

One may read the ED50 as the dose that gives a 50% effect, or the effect in half of the subjects.

For data set [1], the system named is Mus musculus. The data set can be described thus: Antipapilloma activity against Hart Swiss albino mouse assessed as decrease in chemically-induced papillomas at 5 mg/kg, ip for 5 days/week for 2 weeks. Type of data set: functional. On the set-up: scale not given: the % may be the effect or the level left. The conditions noted are these: route intraperitoneal.

Data set [2] relates to Mus musculus. Nature of the data set: Antipapilloma activity against Hart Swiss albino mouse assessed as decrease in chemically-induced papillomas at 20 mg/kg, ip for 5 days/week for 2 weeks. Also noted: scale not given: the % may be the effect or the level left. The note with it: route intraperitoneal. Type of data set: functional.
The subject of data set [3] is Mus musculus. The data set can be described thus: Antipapilloma activity against Hart Swiss albino mouse assessed as decrease in chemically-induced papillomas at 40 mg/kg, ip for 5 days/week for 2 weeks. The note with it: route intraperitoneal. In kind it is functional. Also noted: scale not given: the % may be the effect or the level left.
The test system of data set [4] is Mus musculus. Nature of the data set: Antipapilloma activity against Hart Swiss albino mouse assessed as decrease in chemically-induced papillomas compound treated ip for 5 days/week for 2 weeks. Type of data set: functional. The essentials:
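At least four doses were used. ED50, the dose giving a 50% decrease in papilloma diameter, was read from a plot of percent decrease versus log dose, fitted by least squares, with a correlation coefficient reported.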

In data set [5] the test system is Mus musculus. The data set can be described thus: Antipapilloma activity against Hart Swiss albino mouse assessed as decrease in chemically-induced papillomas at 10 mg/kg, ip for 5 days/week for 2 weeks. In kind it is functional. On the set-up: scale not given: the % may be the effect or the level left. The note with it: route intraperitoneal.
Data set [6] has as its system Mus musculus. Nature of the data set: Toxicity in mouse assessed as hypervitaminosis dose compound treated ip daily monday through friday in first week and monday through thursday in second week measured after 1 day of last injection. Type of data set: organism-based. The note with it: in vivo, 24 h. Summed up: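 Normal mice received retinoid suspended in water containing 0.1% carboxymethylcellulose and 0.01% Triton X-100, given intraperitoneally daily Monday–Friday in week 1 and Monday–Thursday in week 2. Hypervitaminosis, taken as the measure of toxicity, was scored 1 day after the last injection.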

In data set [7] the test system is Mus musculus. Nature of the data set: Antipapilloma activity against Hart Swiss albino mouse assessed as decrease in chemically-induced papillomas at 2.5 mg/kg, ip for 5 days/week for 2 weeks. Type of data set: functional. On the set-up: scale not given: the % may be the effect or the level left. The conditions noted are these: route intraperitoneal.
Data set [8] deals with Mus musculus. The data set can be described thus: Antipapilloma activity against Hart Swiss albino mouse assessed as decrease in chemically-induced papillomas at 1.25 mg/kg, ip for 5 days/week for 2 weeks. Type of data set: functional. Also noted: scale not given: the % may be the effect or the level left. The conditions noted are these: route intraperitoneal.
The subject of data set [9] is Mus musculus. The data set can be described thus: Antipapilloma activity against Hart Swiss albino mouse assessed as decrease in chemically-induced papillomas at 1000 mg/kg, ip once weekly for 2 weeks. Also noted: scale not given: the % may be the effect or the level left. The conditions noted are these: route intraperitoneal.
The test system of data set [10] is Mus musculus. Nature of the data set: Antipapilloma activity against Hart Swiss albino mouse assessed as decrease in chemically-induced papillomas at 80 mg/kg, ip for 5 days/week for 2 weeks. Also noted: scale not given: the % may be the effect or the level left. The conditions noted are these: route intraperitoneal. Type of data set: functional.
For data set [11], the system named is Mus musculus. The data set can be described thus: Antipapilloma activity against Hart Swiss albino mouse assessed as decrease in chemically-induced papillomas at 600 mg/kg, ip once weekly for 2 weeks. On the set-up: scale not given: the % may be the effect or the level left. The conditions noted are these: route intraperitoneal.

Regarding `COC(=O)/C=C(C)/C=C/C(F)=C(C)/C=C/c1c(C)cc(OC)c(C)c1C`, the Activity was 28% in [1]; 60% in data set [2]; 79% in data set [3]; 35% in data set [5]; 50 mg/kg/day in data set [6]. The ED50 in data set [4] amounted to 13.8 mg/kg/day.

For the molecule `COc1cc(C)c(/C=C/C(C)=C/C=C(F)/C(C)=C/C(=O)O)c(C)c1C`, the Activity is 63% in data set [1]; 80% in data set [5]; 48% in [7]; 34% in data set [8]; 25 mg/kg/day in data set [6]. Further, in data set [4], the ED50 turned out to be 2.7 mg/kg/day.

As to `CCOC(=O)/C=C(C)/C=C/C=C(C)/C=C/C1=C(C)CCCC1(C)C`, the Activity in [3] was determined as 36%; in data set [9] it was 85%; in data set [10] it was 47%; in data set [11], 76%; in [6] it was 50 mg/kg/day. Besides, in data set [4], the ED50 came to 48 mg/kg/day.

Take `CCOC(=O)/C=C(C)/C(F)=C/C(F)=C(C)/C=C/c1c(C)cc(OC)c(C)c1C`: the figures for the Activity in data set [10] and in data set [6] were 33% and above 200 mg/kg/day, respectively. Also, the ED50 in data set [4] is above 80 mg/kg/day.

With `CCOC(=O)/C(F)=C(C)/C=C/C=C(C)/C=C/C1=C(C)CCCC1(C)C`, the Activity in [2] is 40%; in data set [6], 100 mg/kg/day. The ED50 in data set [4] was above 20 mg/kg/day.

In the case of `CCOC(=O)/C=C(C)/C(F)=C/C=C(C)/C=C/C1=C(C)CCCC1(C)C`, the Activity worked out at 33% in data set [2]; 67% in [3]; 83% in data set [10]; 33% in [5]; 100 mg/kg/day in [6]. Besides, the ED50 in data set [4] came to 24.3 mg/kg/day.

In the case of `COC(=O)/C=C(C)/C=C/C(F)=C(C)/C=C/C1=C(C)CCCC1(C)C`, the figures for the Activity in [10] and in [6] were 60% and 200 mg/kg/day, respectively. Also, the ED50 in data set [4] is below 80 mg/kg/day.

As to `CCOC(=O)/C(F)=C(C)/C=C/C=C(C)/C=C/c1c(C)cc(OC)c(C)c1C`, the ED50 in data set [4] was above 10 mg/kg/day. Moreover, the results for the Activity in [5] and in data set [6] were 37% and 12.5 mg/kg/day, respectively.

Take `CCOC(=O)/C=C(C)/C(F)=C\C=C(C)\C=C\c1c(C)cc(OC)c(C)c1C`: the Activity in [10] is 56%; in data set [6], 200 mg/kg/day. The ED50 in data set [4] was determined as 80 mg/kg/day.

As to `COC(=O)/C=C(C)/C=C/C(F)=C(C)\C=C\c1c(C)cc(OC)c(C)c1C`, the Activity in data set [10] was determined as 17%; in data set [6], 200 mg/kg/day. In data set [4], the 50% effective dose (ED50) was above 80 mg/kg/day.

In the case of `COC(=O)/C=C(C)/C=C/C=C(C)/C(F)=C/c1c(C)cc(OC)c(C)c1C`, the Activity in [10] is given as 3%; in data set [6], above 200 mg/kg/day. The ED50 in data set [4] is above 80 mg/kg/day.

For `CCOC(=O)/C=C(C)/C=C/C=C(C)/C=C(\F)c1c(C)cc(OC)c(C)c1C`, in data set [3], the Activity came to 40%. Further, the ED50 in data set [4] was above 40 mg/kg/day.

In the case of `CCOC(=O)/C=C(C)/C=C/C=C(C)/C=C(/F)c1c(C)cc(OC)c(C)c1C`, the Activity in [3] was 26%. Moreover, the ED50 in [4] was above 40 mg/kg/day.

In the case of `CCOC(=O)/C(F)=C(C)/C(F)=C/C=C(C)/C=C/c1c(C)cc(OC)c(C)c1C`, the values for the Activity in data set [10] and in data set [6] were 17% and above 200 mg/kg/day, respectively. The 50% effective dose (ED50) in data set [4] was above 80 mg/kg/day.

Regarding `CCOC(=O)/C(F)=C(C)/C=C/C(F)=C(C)/C=C/c1c(C)cc(OC)c(C)c1C`, the Activity was 35% in data set [10] and above 200 mg/kg/day in data set [6]. In [4], the ED50 is above 80 mg/kg/day.

As to `CCOC(=O)\C=C(/C=C/C=C(C)/C=C/c1c(C)cc(OC)c(C)c1C)C(F)(F)F`, the Activity in data set [10] was -2%; in [6], above 200 mg/kg/day. Moreover, the ED50 in data set [4] is above 80 mg/kg/day.

For the molecule `COC(=O)/C=C(C)/C=C/C=C(\C=C\c1c(C)cc(OC)c(C)c1C)C(F)(F)F`, the Activity is recorded as 25% in [10] and above 200 mg/kg/day in [6]. The ED50 in data set [4] was above 80 mg/kg/day.

In the case of `COc1cc(C)c(/C=C/C(C)=C(F)/C=C/C(C)=C/C(=O)O)c(C)c1C`, the Activity in [1] was 30%; in data set [2] it was 87%; in [5], 54%; in data set [7], 28%; in [6], 50 mg/kg/day. Moreover, the ED50 in data set [4] amounted to 7.1 mg/kg/day.

With `CCNC(=O)/C=C(C)/C(F)=C/C=C(C)/C=C/c1c(C)cc(OC)c(C)c1C`, the Activity is 67% in [2], 73% in data set [5] and 50 mg/kg/day in [6]. Also, the 50% effective dose (ED50) in [4] is below 10 mg/kg/day.

Regarding `CCNC(=O)/C=C(C)/C=C/C(F)=C(C)/C=C/c1c(C)cc(OC)c(C)c1C`, the Activity was determined as 53% in [10] and 200 mg/kg/day in data set [6]. Further, the median effective dose (ED50) in data set [4] was found to be 80 mg/kg/day.

Take `CCOC(=O)/C=C(C)/C(F)=C/C=C(C)/C=C/c1c(C)cc(OC)c(C)c1C`: the Activity in data set [1] is given as 43%; in data set [2] it was 62%; in [3], 69%; in [10], 82%; in data set [5] it was 76%; in data set [6] it was 50 mg/kg/day. Also, in data set [4], the ED50 was 4 mg/kg/day.

For the molecule `COC(=O)/C=C(C)/C=C(F)/C=C(C)/C=C/c1c(C)cc(OC)c(C)c1C` (mixture of isomers), the results for the Activity in data set [10] and in data set [6] were 25% and above 200 mg/kg/day, respectively. Moreover, the median effective dose (ED50) in data set [4] was above 80 mg/kg/day.

In the case of `COc1cc(C)c(/C=C/C(C)=C/C=C/C(C)=C/C(=O)O)c(C)c1C` [ACITRETIN], the Activity in [1] worked out at 18%; in [2], 66%; in data set [3] it was 90%; in data set [5], 43%; in data set [6], 100 mg/kg/day. Further, the 50% effective dose (ED50) in data set [4] was 12.5 mg/kg/day.

For the molecule `CCOC(=O)/C=C(C)/C=C/C=C(C)/C=C/c1c(C)cc(OC)c(C)c1C` [ETRETINATE], the Activity in data set [2] was found to be 29%; in [3], 33%; in [10], 47%; in [5], 9%; in data set [6], 100 mg/kg/day. In addition, the ED50 in data set [4] amounted to 80 mg/kg/day.

Take `CCNC(=O)/C=C(C)/C=C/C=C(C)/C=C/c1c(C)cc(OC)c(C)c1C` [MOTRETINIDE]: the Activity in data set [1] is on record as 11%; in data set [2] it was 54%; in data set [3], 73.8%; in [5], 23%; in [6], 50 mg/kg/day. Further, in data set [4], the median effective dose (ED50) came to 19.2 mg/kg/day.
